ERb SRC1 inh = inhibitors of ERβ-SRC1 coactivator interaction, primary screen, biochemical, TR-FRET, ERβ LBD, SRC-1 peptide | Estrogen receptor beta (Homo sapiens), Q92731 | TR-FRET ER-beta LBD / SRC1-Cy5 peptide binding; receptor agonist-loaded with 1 µM estradiol | inhibition, % at 25.6 µM | 86,000 compounds, 1.3% hits | AID 633, 2007;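 active means compounds whose percent inhibition of the receptor-coactivator binding signal exceeds about 50% in the single-dose screen, limit read from the data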;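 further: 0% = receptor plus peptide wells without compound and 100% = peptide-only wells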
ERa SRC1 pot = enhancers of ERα–SRC-1 coactivator binding, primary screen, biochemical, TR-FRET, ERα LBD, low estradiol; Estrogen receptor (Homo sapiens), P03372; TR-FRET ERalpha-LBD/SRC-Cy5 coactivator binding, 2 h; 100 = basal binding, no effect; coactivator binding (% of control), % at 25.6 µM; 86,000 compounds, 1.3% hits; AID 639, 2007; in the data active means activity above about 200%;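 further: binding measured in presence of low estradiol as agonist stimulus; 0% = peptide alone without receptor and 100% = receptor with peptide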
Target sequence (P03372 whole entry, looked up, the tested form may be a part): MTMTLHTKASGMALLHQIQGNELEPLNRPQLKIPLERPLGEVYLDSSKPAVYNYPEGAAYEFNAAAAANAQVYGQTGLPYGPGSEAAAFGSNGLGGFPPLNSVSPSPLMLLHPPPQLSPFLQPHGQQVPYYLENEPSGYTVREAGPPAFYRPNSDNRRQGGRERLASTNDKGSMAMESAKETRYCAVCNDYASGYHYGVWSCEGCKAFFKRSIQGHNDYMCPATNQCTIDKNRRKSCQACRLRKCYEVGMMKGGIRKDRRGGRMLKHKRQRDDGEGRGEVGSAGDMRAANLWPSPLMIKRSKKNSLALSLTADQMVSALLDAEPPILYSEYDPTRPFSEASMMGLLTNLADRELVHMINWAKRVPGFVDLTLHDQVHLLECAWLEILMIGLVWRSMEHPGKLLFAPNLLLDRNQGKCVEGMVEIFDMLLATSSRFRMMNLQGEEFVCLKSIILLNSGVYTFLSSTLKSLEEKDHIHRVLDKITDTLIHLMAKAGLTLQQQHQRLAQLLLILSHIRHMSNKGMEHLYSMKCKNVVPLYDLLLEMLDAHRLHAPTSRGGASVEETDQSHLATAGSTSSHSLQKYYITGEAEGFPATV
ERa SRC1 inh = ERα–SRC-1 coactivator interaction inhibitors, primary screen, biochemical, TR-FRET, ERα LBD, estradiol-bound; Estrogen receptor (Homo sapiens), P03372; TR-FRET ER-alpha LBD / SRC-1 peptide; inhibition, % at 25.6 µM; 86,000 compounds, 1.7% hits; in the data active means inhibition above about 50%;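 further: 0% = receptor plus peptide control and 100% = peptide only without receptor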
BAP1 inh = inhibitors of BAP1 deubiquitinase, primary screen, biochemical, Ub-AMC fluorescence, kinetic; calls only at 20 µM; AID 436, 2006; Ubiquitin carboxyl-terminal hydrolase BAP1 (Homo sapiens), Q92560; 72,000 compounds, 0.48% hits; recombinant BAP1, Ub-AMC hydrolysis fluorescence kinetic; active compounds read low;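 active means activity remaining at or below 50% of control, provided the compound also passes the data quality filters; inactive means the rest, including low values that fail the filters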;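 further: 100% = DMSO wells rate and 0% = substrate alone blank rate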
SF-1 act = activators of human SF-1, primary screen, cell-based, CHO-K1, Gal4-SF-1 LBD, luciferase luminescence | activation, % at 10 µM | CHO-K1 Gal4-SF-1 LBD luciferase reporter; % increase over DMSO SF-1-specific signal | 65,000 compounds, 1.9% hits;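 active means activation above the mean activation of all tested compounds plus 3 SD, cut at about 50% in these data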
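Material: Transient Gal4-SF-1 LBD reporter, CHO-K1 | Input: 4,000 cells/well | Dosing: One dose, 10 µM compound, 1% DMSO | Incubation: 20 h compound treatment, 37 °C | Detection: SteadyLite luciferase luminescence | Evaluation: Percent activation relative to DMSO median and mock-transfected background | Benchmarks: DMSO-treated SF-1-transfected cells as negative, DMSO-treated mock-transfected cells lacking SF-1 as background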
RORA act = activators of orphan receptor RORA, primary screen, cell-based, luminescence; CHO-K1 Gal4-RORA LBD luciferase reporter; percent increase over mock-subtracted basal signal; activation, % at 10 µM; 65,000 compounds, 1.5% hits; AID 560, 2006;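 active means activation above the mean of all tested compounds plus 3 SD, cut at about 49% in these data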;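 further: 0% = DMSO-treated RORA cells and 100% = added signal equal to DMSO minus mock-transfected cells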
BAP1 inh conf = BAP1 deubiquitinase inhibitors, hit retest, confirmation, orthogonal assay, biochemical, Ub-ethyl ester substrate, HPLC readout | % of control activity, % at 20 µM | purified BAP1, Ub-ethyl ester hydrolysis; active compounds read low | 310 compounds, 8% hits | shares compounds with BAP1 inh | AID 753, 2007;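 active means percent of control activity at or below 60%; inconclusive means HPLC trace unusable from injection failure or solvent front hiding peaks; inactive means the rest, plus ubiquitin peak ratio over a set limit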
* = called active by the depositor; i = inactive; ? = inconclusive; nt = no result given; + = active, no number; [ ] = remark or other dose. Only some compounds are listed: those with a hit (about 5.1% of all), similar ones and a draw of the others.

SMILES | ERb SRC1 inh | ERa SRC1 pot | ERa SRC1 inh | BAP1 inh | SF-1 act | RORA act | BAP1 inh conf
CCOc1ccc(-c2nc(-c3ccccc3C)no2)cc1 | 2.7 | 99.7 | -8.8 | + | 6.5 | 15.7 | 102.4
CC(=O)c1ccc(NC(=NS(=O)(=O)c2ccc(C)cc2)c2ccccc2)cc1 | nt | nt | nt | i | nt | nt | nt
COc1ccc(-c2cc(C(F)(F)F)n3nc(C(=O)NCc4ccco4)cc3n2)cc1 | 18.3 | 74.7 | 9.7 | + | -19.2 | 11.1 | 110.7
Nc1nc(CSc2nc3ccccc3[nH]2)cs1 | 11.4 | 140.9 | -6.5 | i | 9.5 | 28.9 | nt
CCCNC(=O)c1c(NC(=O)c2ccccc2C)sc2c1CCC2 | nt | nt | nt | i | nt | nt | nt
O=C(NCc1ccccc1)c1c[nH]c2ccc(S(=O)(=O)Nc3ccc4c(c3)OCCO4)cc2c1=O | 20.3 | 98.9 | 11.6 | + | 30.8 | 37.5 | ?
Cc1noc(C)c1COc1ccc(C(=O)OCC(=O)N2CC(=O)Nc3ccccc32)cc1 | -11.0 | 100.6 | -5.9 | nt | nt | nt | nt
Cc1cccc2cc(CN(Cc3cccs3)Cc3nnnn3Cc3ccccc3)c(=O)[nH]c12 | nt | nt | nt | + | 19.7 | -2.4 | 154.7
c1ccc2c(-c3nc(C4CCCCC4)no3)cc(-c3ccncc3)nc2c1 | 26.7 | 95.5 | 34.2 | + | -14.9 | -12.8 | 89.9
CCCc1ccc(OCCNC(=O)c2ccc3ccccc3n2)cc1 | nt | nt | nt | i | nt | nt | nt
COc1ccc2c(C=Nc3c(C)n(C)n(-c4ccccc4)c3=O)c(O)n(Cc3ccco3)c(=O)c2c1 | 16.5 | 94.1 | 2.6 | + | -6.8 | -11.3 | 101.3
CC1CCCC(C)N1CC(O)COc1ccc(N=Cc2ccccc2O)cc1 (configuration not stated) | nt | nt | nt | i | nt | nt | nt
Cc1nc(N2CCN(c3ccccc3)CC2)nc2c1C(=O)CC(c1ccccc1)C2 (configuration not stated) | 9.5 | 145.9 | 1.3 | + | 1.3 | -3.9 | 60.4
O=C(Nc1cccc(-c2nc3ccccc3o2)c1)c1cccc(I)c1 | nt | nt | nt | i | nt | nt | nt
O=C(Nc1nnc(-c2ccco2)s1)C1CCN(S(=O)(=O)c2ccc(Cl)cc2)CC1 | 8.5 | 410.5*[fluorescence artefact?] | 10.9 | + | -16.6 | 4.3 | ?
CN(C)S(=O)(=O)c1ccc(C(=O)NCCOc2ccc(F)cc2)cc1 | 0.8 | 98.2 | 3.7 | nt | nt | nt | nt
CCc1ccccc1NC(=O)c1cnc2n(c1=O)CCS2 | -2.0 | 82.6 | -0.5 | i | 18.3 | 17.5 | nt
Oc1ccc(N=CC=Cc2cccc(Br)c2)cc1-c1nc2ccccc2o1 | nt | nt | nt | i | nt | nt | nt
CCOc1ccc(NC(=O)NCCCn2c(C)nc3cc(C)c(C)cc32)cc1 | -13.4 | 87.7 | 0.3 | nt | nt | nt | nt
Cc1ccc2[nH]c(=O)c(CN(Cc3ccc4c(c3)OCO4)Cc3nnnn3Cc3ccco3)cc2c1 | -1.3 | 92.3 | 3.9 | + | 0.8 | 13.7 | 102.3
CC(=O)Nc1cccc(OCC(O)Cn2cnc3ccccc32)c1 (configuration not stated) | 3.6 | 107.5 | 2.9 | i | 6.5 | -8.8 | nt
CCn1c(=O)c(C(=O)NCCc2ccccc2)c(O)c2ccccc21 | -1.7 | 102.0 | -0.7 | + | 11.4 | -2.1 | 103.6
Cc1ccc2c(c1)c1c(n2CC(O)Cn2nc(C)c(Br)c2C)C(=O)CCC1 (configuration not stated) | nt | nt | nt | + | -12.6 | -10.5 | 90.6
CCc1ccc2[nH]c(=O)c(CN(Cc3ccccc3)Cc3nnnn3Cc3ccco3)cc2c1 | 9.0 | 110.9 | 10.9 | + | 1.0 | 5.3 | 109.7
O=c1[nH]c2ccc(Cl)cc2c(-c2ccccc2)c1N1CCN(c2ccccn2)CC1 | 30.1 | 259.6*[fluorescence artefact?] | 12.6 | + | 4.5 | -6.6 | 108.8
SMILES | ERb SRC1 inh | ERa SRC1 pot | ERa SRC1 inh | BAP1 inh | SF-1 act | RORA act | BAP1 inh conf
CCCC[n+]1c(C)sc2ccccc21 | nt | nt | nt | i | nt | nt | nt
O=C(NCCc1ccccc1)C1CCN(S(=O)(=O)N2CCCC2)CC1 | 3.5 | 113.0 | -0.4 | i | -8.1 | -11.8 | nt
CCOc1ccc(N=c2scc(-c3ccccc3)n2CCO)cc1 | 3.2 | 117.9 | 16.9 | nt | nt | nt | nt
Cc1ccc(-c2nc3ccccc3n2C)o1 | -6.8 | 109.0 | -8.2 | nt | nt | nt | nt
CCCOc1ccccc1C1C(C(=O)OC)=C(C)NC2=C1C(=O)CCC2 (configuration not stated) | nt | nt | nt | i | nt | nt | nt
O=C(NC12CC3CC(CC(C3)C1)C2)c1cc2nc(-c3ccco3)cc(C(F)(F)F)n2n1 | 4.5 | 89.7 | 3.8 | + | 3.9 | -1.4 | 79.2
CCCC(c1nnnn1CC(=O)OCC)N(Cc1cc2c(C)cc(C)cc2[nH]c1=O)C1CCCC1 (configuration not stated) | 17.9 | 121.6 | -0.1 | + | -7.6 | -8.5 | 98.3
Cc1ccc2c(SCC(=O)NCc3ccco3)nc(-c3ccc(F)cc3)nc2c1 | 4.5 | 102.7 | 10.9 | + | -22.8 | 22.0 | 61.1
Cc1ccc(-c2cc(C(F)(F)F)n3ncc(C(=O)NCc4ccco4)c3n2)cc1 | 38.2 | 116.0 | 35.3 | + | -9.4 | -15.4 | ?
O=C(NCc1ccco1)c1cc2nc(-c3ccc4c(c3)OCO4)cc(C(F)(F)F)n2n1 | 23.5 | 116.8 | 35.3 | + | 3.6 | -2.1 | 56.1*
CCOC(=O)C1CCN(S(=O)(=O)c2ccc3c4c(cccc24)C(=O)N3)CC1 | 2.1 | 98.8 | -3.9 | + | 3.3 | 29.5 | 120.4
CCSc1sccc1C1C(C#N)=C(N)N(c2cccnc2)C2=C1C(=O)CCC2 (configuration not stated) | 11.6 | 116.4 | 4.0 | + | 0.7 | 15.4 | 113.5
Cc1c(N=Cc2ccccc2F)c(=O)n(-c2ccccc2)n1C | nt | nt | nt | i | nt | nt | nt
Cc1ccc(-c2cc(C(=O)NCC3CCCO3)no2)cc1 (configuration not stated) | 3.2 | 107.9 | -6.7 | i | 21.2 | 35.4 | nt
COC(=O)c1ccc(NC(=O)CSc2nnc(COc3ccc4c(c3)CCCC4)o2)cc1 | nt | nt | nt | + | -4.5 | 0.9 | 81.7
N#Cc1ccc(-n2nnc3ccccc32)cc1C#N | nt | nt | nt | i | nt | nt | nt

From PubChem
